# Test results taken from ChEMBL document CHEMBL4602710 (ACS Med Chem Lett, 2020).
# Activity calls are given as the source filed them. No cut-off for these calls is given here.
# Tests used:
# [1] = Efflux ratio of apparent permeability of compound in human Caco2 cells; type: ADME, cell-based; settings: Caco-2
# [2] = Solubility of compound at pH 2; type: physicochemical; settings: buffer
# [3] = Solubility of compound at pH 7.4; type: physicochemical; settings: buffer
# [4] = biological target: T1, Tyrosine-protein kinase SYK (Homo sapiens, UniProt P43405); test: Inhibition of SYK in human Ramos cells assessed as reduction in antihuman IgM F(ab)2-induced phosphorylation of BLNK at Y96 residue preincubated for 1 hr followed by antihuman IgM F(ab)2 stimulation for 5 mins by MSD high bind plate assay; type: cell-based
# [5] = biological target: T1, Tyrosine-protein kinase SYK; test: Inhibition of SYK in human whole blood assessed as reduction in anti-FCepsilonR1 mAb-induced basophil activation by measuring decrease in CD63 surface expression incubated for 60 mins followed by anti-FCepsilonR1 mAb stimulation for 20 mins by flow cytometry analysis; type: tissue-based
# [6] = Apparent permeability of compound in human Caco2 cells; type: ADME, cell-based; settings: Caco-2
# [7] = Clearance in human liver microsomes; type: ADME, Microsome
# [8] = biological target: T1, Tyrosine-protein kinase SYK; test: Inhibition of SYK (unknown origin) using XL665-labeled peptide as substrate in presence of ATP measured after 30 mins by TR-FRET assay
# [9] = Distribution coefficient, logD of compound; type: physicochemical; settings: octanol/water
# [10] = Oral bioavailability in rat at 5 mg/kg; type: ADME, organism-based; settings: in vivo
# Mus musculus [11] = test: Protective activity in NZBWF1/J mouse SLE model assessed as increase in animal survival rate at 0.25%, po administered daily for 12 weeks measured at week 40; type: functional, organism-based
# How it was run: (§1)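 Spontaneous lupus model in NZB/W F1 mice, treated for 12 weeks. Proteinuria score followed from weeks 28–40; survival assessed at week 40.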
# [12] = Half life at steady state in human at 2 to 50 mg administered once daily; type: ADME; settings: in vivo, read-out: t1/2ss
# [13] = Apparent clearance in rat hepatocytes; type: ADME, cell-based, Hepatocyte
# Hepatocyte [14] = test: Apparent clearance in monkey hepatocytes; type: ADME, cell-based, Macaca mulatta; settings: rhesus monkey
# [15] = Fraction unbound in monkey plasma; type: ADME, cell-free, Macaca mulatta; settings: rhesus monkey
# [16] = Fraction unbound in human plasma; type: ADME, cell-free
# [17] = Toxicity in human assessed as clinical abnormalities at 2 to 50 mg administered as single dose; settings: in vivo
# How it was run: (§2)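 Healthy human volunteers received single doses of 2–50 mg or multiple doses of 15–50 mg; adverse events and laboratory abnormalities recorded.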
# Mus musculus [18] = test: Protective activity in NZBWF1/J mouse SLE model assessed as reduction in proteinuria at 0.25%, po administered daily for 12 weeks measured weekly from week 28-40; type: functional, organism-based; how it was run: as §1
# [19] = Volume of distribution at steady state in rat at 1 mg/kg, iv or 5 mg/kg, po; type: ADME, organism-based; settings: in vivo, read-out: Vdss
# [20] = AUC in dog pretreated with pentagastrin; type: ADME, Canis lupus familiaris; settings: in vivo
# [21] = Oral bioavailability in monkey at 5 mg/kg; type: ADME, organism-based, Macaca mulatta; settings: rhesus monkey, in vivo
# [22] = Toxicity in human assessed as clinical abnormalities at 15 to 50 mg administered as multiple doses; settings: in vivo; how it was run: as §2
# [23] = Oral bioavailability in dog at 5 mg/kg; type: ADME, organism-based, Canis lupus familiaris; settings: in vivo
# [24] = Fraction unbound in dog plasma; type: ADME, cell-free, Canis lupus familiaris
# [25] = Toxicity in human assessed as adverse events at 15 to 50 mg administered as multiple doses; settings: in vivo; how it was run: as §2
# [26] = Clearance in monkey at 1 mg/kg, iv or 5 mg/kg, po; type: ADME, organism-based, Macaca mulatta; settings: rhesus monkey, in vivo
# [27] = Volume of distribution at steady state in monkey at 1 mg/kg, iv or 5 mg/kg, po; type: ADME, organism-based, Macaca mulatta; settings: rhesus monkey, in vivo, read-out: Vdss
# [28] = Half life in monkey at 1 mg/kg, iv or 5 mg/kg, po; type: ADME, organism-based, Macaca mulatta; settings: rhesus monkey, in vivo
# [29] = AUC in dog pretreated with famotidine; type: ADME, Canis lupus familiaris; settings: in vivo
# [30] = Half life in dog at 1 mg/kg, iv or 5 mg/kg, po; type: ADME, organism-based, Canis lupus familiaris; settings: in vivo
# [31] = Toxicity in human assessed as adverse events at 2 to 50 mg administered as single dose; settings: in vivo; how it was run: as §2
# [32] = Volume of distribution at steady state in dog at 1 mg/kg, iv or 5 mg/kg, po; type: ADME, organism-based, Canis lupus familiaris; settings: in vivo, read-out: Vdss
# [33] = Clearance in rat at 1 mg/kg, iv or 5 mg/kg, po; type: ADME, organism-based; settings: in vivo
# [34] = Half life in rat at 1 mg/kg, iv or 5 mg/kg, po; type: ADME, organism-based; settings: in vivo
# [35] = biological target: Tyrosine-protein kinase JAK2 (Homo sapiens, UniProt O60674); test: Inhibition of wild-type human partial length JAK2 JH1 catalytic domain (A829 to G1132 residues) expressed in mammalian expression system by Kinomescan method
# [36] = AUC in human at 45 mg, po administered as single dose pretreated with omeprazole; type: ADME, organism-based; settings: in vivo
# How it was run: (§3)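 Healthy human volunteers given a single oral 45 mg dose, either without pretreatment or after pretreatment with 20 mg omeprazole; plasma AUC compared.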
# [37] = Clearance in dog at 1 mg/kg, iv or 5 mg/kg, po; type: ADME, organism-based, Canis lupus familiaris; settings: in vivo
# [38] = AUC in human at 45 mg, po administered as single dose; type: ADME, organism-based; settings: in vivo; how it was run: as §3
# [39] = Apparent clearance in human hepatocytes; type: ADME, cell-based, Hepatocyte
# [40] = Fraction unbound in rat plasma; type: ADME, cell-free
# Hepatocyte [41] = test: Apparent clearance in dog hepatocytes; type: ADME, cell-based, Canis lupus familiaris
# Chain of Tyrosine-protein kinase JAK2 (O60674 whole entry, the tested form may be a part): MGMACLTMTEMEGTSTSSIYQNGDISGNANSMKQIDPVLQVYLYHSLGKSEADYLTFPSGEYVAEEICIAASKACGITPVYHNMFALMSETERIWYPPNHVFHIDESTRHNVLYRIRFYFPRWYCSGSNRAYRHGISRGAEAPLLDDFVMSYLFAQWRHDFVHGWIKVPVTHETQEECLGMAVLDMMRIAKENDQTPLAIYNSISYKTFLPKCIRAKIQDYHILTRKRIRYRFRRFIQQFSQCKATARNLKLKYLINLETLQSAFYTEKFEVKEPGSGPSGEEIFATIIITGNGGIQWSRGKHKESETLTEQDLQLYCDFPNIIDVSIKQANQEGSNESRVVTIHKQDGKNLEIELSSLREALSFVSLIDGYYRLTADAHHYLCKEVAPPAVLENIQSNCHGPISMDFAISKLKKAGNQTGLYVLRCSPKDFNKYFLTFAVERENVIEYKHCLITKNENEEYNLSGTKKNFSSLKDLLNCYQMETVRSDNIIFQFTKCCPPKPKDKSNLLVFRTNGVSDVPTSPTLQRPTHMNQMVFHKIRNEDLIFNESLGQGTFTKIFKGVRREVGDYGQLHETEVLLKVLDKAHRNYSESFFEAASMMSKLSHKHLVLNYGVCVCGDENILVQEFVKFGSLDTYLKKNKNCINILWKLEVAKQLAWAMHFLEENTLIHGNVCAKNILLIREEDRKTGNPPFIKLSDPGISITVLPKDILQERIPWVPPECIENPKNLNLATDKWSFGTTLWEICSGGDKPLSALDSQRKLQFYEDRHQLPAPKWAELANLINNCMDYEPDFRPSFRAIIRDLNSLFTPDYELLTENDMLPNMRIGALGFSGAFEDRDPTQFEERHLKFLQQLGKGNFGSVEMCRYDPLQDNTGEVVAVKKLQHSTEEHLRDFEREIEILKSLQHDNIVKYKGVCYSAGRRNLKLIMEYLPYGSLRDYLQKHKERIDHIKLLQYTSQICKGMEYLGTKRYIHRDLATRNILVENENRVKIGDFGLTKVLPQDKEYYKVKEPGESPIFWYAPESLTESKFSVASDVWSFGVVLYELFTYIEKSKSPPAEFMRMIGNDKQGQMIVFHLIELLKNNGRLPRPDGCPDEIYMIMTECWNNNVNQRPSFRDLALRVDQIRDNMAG
smiles,measurement,setting,value
c1cn2cc(-c3ccc4nc[nH]c4c3)nc(Nc3ccc(N4CCN(C5COC5)CC4)cc3)c2n1,efflux ratio,[1],38
same,solubility,[2],> 100 µM
same,solubility,[3],49 µM
same,EC50,[4],47 nM
same,EC50,[5],90 nM
same,Papp,[6],0.4 ×10⁻⁶ cm/s
same,CLhep predicted,[7],< 1.83 mL/min/kg
same,IC50,[8],17.3 nM
c1cn2cc(-c3cnc4nc[nH]c4c3)nc(Nc3ccc(N4CCN(C5COC5)CC4)cc3)c2n1,efflux ratio,[1],5.8
same,solubility,[2],> 100 µM
same,solubility,[3],< 1 µM
same,EC50,[4],286 nM
same,EC50,[5],309 nM
same,Papp,[6],2.7 ×10⁻⁶ cm/s
same,CLhep predicted,[7],3 mL/min/kg
same,IC50,[8],13.4 nM
OC[C@H]1CN(c2ccc(Nc3nc(-c4ccc5cn[nH]c5c4)cn4ccnc34)cc2)CCO1,solubility,[2],87 µM
same,solubility,[3],1.2 µM
same,EC50,[4],29 nM
same,EC50,[5],501 nM
same,CLhep predicted,[7],4.33 mL/min/kg
same,IC50,[8],1.1 nM
same,logD,[9],1.9 to 2.7
CN(C)C[C@@H]1CN(c2ccc(Nc3nc(-c4ccc5cn[nH]c5c4)cn4ccnc34)cc2)CCO1,efflux ratio,[1],29
same,solubility,[2],90 µM
same,solubility,[3],78 µM
same,EC50,[4],109 nM
same,EC50,[5],231 nM
same,bioavailability,[10],2%
same,Papp,[6],0.5 ×10⁻⁶ cm/s
same,CLhep predicted,[7],3.83 mL/min/kg
same,IC50,[8],0.9 nM
same,logD,[9],1.9 to 2.7
c1cn2cc(-c3ccc4cn[nH]c4c3)nc(Nc3ccc(N4CC5CC(C4)O5)cc3)c2n1,solubility,[2],25 µM
same,solubility,[3],2 µM
same,EC50,[4],68 nM
same,EC50,[5],824 nM
same,CLhep predicted,[7],5.33 mL/min/kg
same,IC50,[8],61.6 nM
same,logD,[9],1.9 to 2.7
COCCN1CCN(c2ccc(Nc3nc(-c4ccc5cn[nH]c5c4)cn4ccnc34)cc2)CC1,solubility,[2],> 100 µM
same,solubility,[3],< 1 µM
same,EC50,[4],23 nM
same,EC50,[5],267 nM
same,CLhep predicted,[7],8.67 mL/min/kg
same,IC50,[8],0.9 nM
same,logD,[9],1.9 to 2.7
c1cn2cc(-c3ccc4cn[nH]c4c3)nc(Nc3ccc(N4CCN(C5COC5)CC4)cc3)c2n1,efflux ratio,[1],2.9
same,solubility,[2],> 100 µM
same,solubility,[3],< 1 µM
same,EC50,[4],53 nM
same,EC50,[5],385 nM
same,bioavailability,[10],42%
same,Papp,[6],5.5 ×10⁻⁶ cm/s
same,CLhep predicted,[7],3 mL/min/kg
same,IC50,[8],9.2 nM
same,logD,[9],1.9 to 2.7
Nc1cncc(-c2cn3ccnc3c(Nc3ccc(N4CCN(C5COC5)CC4)cc3)n2)n1 [LANRAPLENIB],Activity,Mus musculus [11],Active
same,half-life,[12],21.3 to 24.6 h
same,CLH(app),[13],23.3 mL/min/kg
same,solubility,[2],> 100 µM
same,CLH(app),Hepatocyte [14],4.67 mL/min/kg
same,fraction unbound,[15],0.322
same,fraction unbound,[16],0.204
same,Activity,[17],Non-Toxic
same,Activity,Mus musculus [18],Active
same,solubility,[3],99 µM
same,Vd,[19],2.5 L/kg
same,AUC,[20],8.8 µM·h
same,bioavailability,[21],100%
same,Activity,[22],Non-Toxic
same,bioavailability,[23],100%
same,bioavailability,[10],60%
same,fraction unbound,[24],0.385
same,Activity,[25],Non-Toxic
same,clearance,[26],9.67 mL/min/kg
same,Vd,[27],1.3 L/kg
same,half-life,[28],2.3 h
same,AUC,[29],10.2 µM·h
same,half-life,[30],5.3 h
same,Activity,[31],Non-Toxic
same,Vd,[32],1.6 L/kg
same,clearance,[33],29.5 mL/min/kg
same,CLhep predicted,[7],< 1.83 mL/min/kg
same,half-life,[34],3.7 h
same,IC50,[35],120 nM
same,AUC,[36],6.46 µM·h
same,clearance,[37],5.5 mL/min/kg
same,AUC,[38],6.19 µM·h
same,CLH(app),[39],0.83 mL/min/kg
same,fraction unbound,[40],0.118
same,logD,[9],1.3
same,CLH(app),Hepatocyte [41],4.67 mL/min/kg
OC1CN(c2ccc(Nc3nc(-c4ccc5cn[nH]c5c4)cn4ccnc34)cc2)C1,solubility,[2],78 µM
same,solubility,[3],4 µM
same,EC50,[4],57 nM
same,EC50,[5],723 nM
same,CLhep predicted,[7],12.5 mL/min/kg
same,IC50,[8],11.3 nM
same,logD,[9],1.9 to 2.7
c1cn2cc(-c3ccc4cn[nH]c4c3)nc(Nc3ccc(N4C[C@@H]5C[C@H]4CO5)cc3)c2n1,solubility,[2],79 µM
same,solubility,[3],< 1 µM
same,EC50,[4],113 nM
same,EC50,[5],1500 nM
same,CLhep predicted,[7],11 mL/min/kg
same,IC50,[8],5 nM
same,logD,[9],1.9 to 2.7
c1cn2cc(-c3ccc4cn[nH]c4c3)nc(Nc3ccc(N4CC5COCC5C4)cc3)c2n1 (configuration not stated),solubility,[2],24 µM
same,solubility,[3],< 1 µM
same,EC50,[4],187 nM
same,EC50,[5],2210 nM
same,CLhep predicted,[7],4.5 mL/min/kg
same,IC50,[8],9.6 nM
same,logD,[9],1.9 to 2.7
c1cn2cc(-c3cnc4c(c3)NCCO4)nc(Nc3ccc(N4CCN(C5COC5)CC4)cc3)c2n1,solubility,[2],> 100 µM
same,solubility,[3],> 100 µM
same,EC50,[4],46.8 nM
same,EC50,[5],89 nM
same,bioavailability,[10],38%
same,CLhep predicted,[7],4.17 mL/min/kg
same,IC50,[8],8.4 nM
c1cn2cc(-c3ccc4cn[nH]c4c3)nc(Nc3ccc(N4CC5(COC5)C4)cc3)c2n1,solubility,[2],88 µM
same,solubility,[3],< 1 µM
same,EC50,[4],63 nM
same,EC50,[5],1500 nM
same,CLhep predicted,[7],11 mL/min/kg
same,IC50,[8],5 nM
same,logD,[9],1.9 to 2.7
c1cn2cc(-c3cnc4c(n3)NCCO4)nc(Nc3ccc(N4CCN(C5COC5)CC4)cc3)c2n1,efflux ratio,[1],3
same,solubility,[2],> 100 µM
same,solubility,[3],99 µM
same,EC50,[4],86 nM
same,EC50,[5],79 nM
same,bioavailability,[10],21%
same,Papp,[6],11 ×10⁻⁶ cm/s
same,CLhep predicted,[7],< 1.83 mL/min/kg
same,IC50,[8],7.8 nM
